Measurements taken from ChEMBL document CHEMBL1141088, “A new pyridazine series of GABAA alpha5 ligands” (J Med Chem, 2005).

Target: T1, GABA-A receptor; alpha-5/beta-3/gamma-2 (Homo sapiens, UniProt P18507+P28472+P31644)
T1 sequence (P18507 whole entry): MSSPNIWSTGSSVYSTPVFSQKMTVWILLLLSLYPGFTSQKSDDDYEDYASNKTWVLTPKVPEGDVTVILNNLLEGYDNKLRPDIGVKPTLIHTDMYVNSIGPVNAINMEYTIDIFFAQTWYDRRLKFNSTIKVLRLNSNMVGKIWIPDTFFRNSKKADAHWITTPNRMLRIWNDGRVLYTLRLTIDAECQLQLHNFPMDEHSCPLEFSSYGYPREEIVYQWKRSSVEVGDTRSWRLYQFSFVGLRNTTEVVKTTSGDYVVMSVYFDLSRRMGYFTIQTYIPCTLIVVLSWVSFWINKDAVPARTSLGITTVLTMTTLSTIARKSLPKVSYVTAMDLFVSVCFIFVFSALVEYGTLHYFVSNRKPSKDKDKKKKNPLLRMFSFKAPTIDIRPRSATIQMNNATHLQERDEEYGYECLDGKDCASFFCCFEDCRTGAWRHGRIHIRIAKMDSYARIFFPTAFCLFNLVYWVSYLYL
T1 sequence (P28472 whole entry): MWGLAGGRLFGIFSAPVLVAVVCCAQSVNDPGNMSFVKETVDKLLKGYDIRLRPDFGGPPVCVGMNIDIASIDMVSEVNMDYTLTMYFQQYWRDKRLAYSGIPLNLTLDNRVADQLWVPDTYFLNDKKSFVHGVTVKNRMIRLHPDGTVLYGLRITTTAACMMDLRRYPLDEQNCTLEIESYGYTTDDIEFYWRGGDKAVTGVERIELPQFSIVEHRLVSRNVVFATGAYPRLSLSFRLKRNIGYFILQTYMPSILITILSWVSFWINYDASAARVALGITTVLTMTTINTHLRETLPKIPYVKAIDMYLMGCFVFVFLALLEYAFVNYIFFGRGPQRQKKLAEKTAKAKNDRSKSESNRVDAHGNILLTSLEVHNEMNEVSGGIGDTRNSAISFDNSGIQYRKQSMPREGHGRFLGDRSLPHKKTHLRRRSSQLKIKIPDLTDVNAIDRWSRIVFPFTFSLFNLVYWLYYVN
T1 sequence (P31644 whole entry): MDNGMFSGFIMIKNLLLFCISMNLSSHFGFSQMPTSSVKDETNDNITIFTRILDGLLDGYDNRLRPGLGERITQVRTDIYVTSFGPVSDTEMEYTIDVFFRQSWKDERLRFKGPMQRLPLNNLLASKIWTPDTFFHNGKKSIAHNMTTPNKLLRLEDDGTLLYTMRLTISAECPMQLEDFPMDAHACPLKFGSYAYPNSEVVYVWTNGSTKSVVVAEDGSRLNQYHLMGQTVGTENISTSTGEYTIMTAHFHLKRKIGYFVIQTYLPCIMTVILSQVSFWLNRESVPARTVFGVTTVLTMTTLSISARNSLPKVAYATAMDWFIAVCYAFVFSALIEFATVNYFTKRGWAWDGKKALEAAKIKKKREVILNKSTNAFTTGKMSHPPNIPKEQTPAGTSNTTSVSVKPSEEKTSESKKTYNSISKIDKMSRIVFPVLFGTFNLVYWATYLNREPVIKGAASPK
Test: Displacement of [3H]-Ro- 15-1788 binding from human recombinant Gamma-aminobutyric acid A receptor alpha-5-beta-3-gamma-2 expressed in mouse fibroblast L(tk-) cells (30 min at 24 degrees C, pH 7.4)
Assay type: cell-based
Method in brief: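 Membranes from L(tk-) cells stably expressing human α1, α3 or α5 β3γ2 in 50 mM Tris pH 7.4. [3H]Ro15-1788 at 1.8 nM final, 30 min at 24 °C. Nonspecific binding set with 10 µM flunitrazepam, total binding in 0.1% DMSO. Filtration, scintillation counting. Ki is mean ± SEM of ≥3 independent determinations.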

Ki: 5.2 nM
SMILES: N#Cc1cccc(-c2cnnc(-c3ccccc3)c2)c1
